ChEMBL document CHEMBL4004865, “Synthesis, SAR and molecular docking study of novel non-β-lactam inhibitors of TEM type β-lactamase” (Bioorg Med Chem Lett, 2017)

Tests used:
Escherichia coli [1] = experiment: Inhibition of Escherichia coli beta-lactamase TEM-171 assessed as initial hydrolysis rate of substrate CENTA at 100 uM by UV spectrophotometric method (reference value: 0.74 +/- 0.11 uM/s)
Procedure, shortened: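 TEM-171 β-lactamase at 10 nM. Substrate and each inhibitor were tested at one fixed concentration. The initial rate V0 of substrate hydrolysis was recorded. The relative activity decrease (%) was calculated from V0 with inhibitor versus V0 of the enzyme-only control.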

Escherichia coli [2] = experiment: Inhibition of Escherichia coli beta-lactamase TEM-171 using CENTA as substrate at 100 uM by UV spectrophotometric method relative to control
Procedure, shortened: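 Substrate and each inhibitor were tested at one fixed concentration. The initial rate V0 of substrate hydrolysis was recorded. The relative activity decrease (%) was calculated from V0 with inhibitor versus V0 of the enzyme-only control.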

Row | SMILES | V0 (Escherichia coli [1]) [µM/s] | inhibition (Escherichia coli [2]) [%]
1 | O=C(O)CCCC(=O)Nc1ccc(Oc2ccc(Cl)cc2Cl)cc1 | 0.51 | 31
2 | O=C(O)CCC(=O)Nc1ccc(Oc2ccccc2)cc1 | 0.73 | 1.4
3 | O=C(O)CCC(=O)Nc1ccc(Oc2ccc(Br)cc2)cc1 | 0.53 | 28
4 | O=C(O)CCCC(=O)Nc1ccc(Oc2ccccc2)cc1 | 0.73 | 1.4
5 | O=C(O)c1ccc(NC(=S)Nc2ccc(Oc3ccc(Cl)cc3Cl)cc2)cc1 | 0.37 | 50

Other lines, results leading:

Row | V0 (Escherichia coli [1]) [µM/s] | inhibition (Escherichia coli [2]) [%] | SMILES
6 | 0.53 |  | O=C(O)CCCC(=O)Nc1ccc(Oc2ccc(Br)cc2)cc1
7 | 0.7 | 5.4 | O=C(O)CCC(=O)Nc1ccc(Oc2ccc(Cl)cc2)cc1
8 | 0.51 | 31 | O=C(O)C(=O)Nc1ccc(Oc2ccc(Cl)cc2Cl)cc1
9 | 0.73 | 1.4 | O=C(O)CCCC(=O)Nc1ccc(Oc2ccc(Cl)cc2)cc1
10 | 0.53 | 28.4 | O=C(O)c1ccc(NC(=S)Nc2ccc(Oc3ccc(Cl)cc3)cc2)cc1
11 | 0.46 | 38 | O=C(O)CCC(=O)Nc1ccc(Oc2ccc(Cl)cc2Cl)cc1
12 | 0.59 | 20.3 | O=C(O)c1ccc(NC(=S)Nc2ccc(Oc3ccccc3)cc2)cc1
